# Calls of active or inactive are those of the source. The rule behind the calls is not given here.
# What was measured:
# [1] = molecular target: T1, RecQ-like DNA helicase BLM (Homo sapiens, UniProt P54132); experiment: Inhibition of His-tagged BLM (unknown origin) expressed in Escherichia coli BL21 (DE3) assessed as reduction in BLM helicase unwinding activity at 50 uM using 5'-biotin labeled forked-DNA as substrate after 1 hr by PAGE analysis
# In short: (§1)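 BLM642-1296 (His-tagged, E. coli BL21(DE3)) preincubated with ligand (1.0, 10, 50 μM; ≤1% DMSO) for 1 h at 4 °C. Reaction: 8 nM annealed 5′-biotin duplex forked DNA, 32 nM BLM, 2 mM ATP, 0.1% BSA, 1 h.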
# [2] = molecular target: T1, RecQ-like DNA helicase BLM; experiment: Inhibition of His-tagged BLM (unknown origin) expressed in Escherichia coli BL21 (DE3) assessed as reduction in BLM helicase unwinding activity at 10 uM using 5'-biotin labeled forked-DNA as substrate after 1 hr by PAGE analysis; in short: as §1
# [3] = molecular target: T1, RecQ-like DNA helicase BLM; experiment: Inhibition of His-tagged BLM (unknown origin) expressed in Escherichia coli BL21 (DE3) assessed as reduction in BLM helicase unwinding activity at 1 uM using 5'-biotin labeled forked-DNA as substrate after 1 hr by PAGE analysis; in short: as §1
# [4] = molecular target: T1, RecQ-like DNA helicase BLM; experiment: Inhibition of BLM in human HCT116 cells assessed as induction of HRR up-regulation after 24 hrs by GFP-based flow cytometry; type: cell-based
# In short: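 HCT116 cells (2×10^5) co-transfected with DR-GFP HRR reporter and I-SceI plasmid; 24 h later treated with 0–2 μM ligand (reference 0–50 μM); BLM siRNA knockdown where stated. GFP-positive cells counted by flow cytometry and normalised to untreated; triplicate, mean ± SD.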
# [5] = molecular target: T1, RecQ-like DNA helicase BLM; settings: 50 uM
# T1 sequence (P54132 whole entry): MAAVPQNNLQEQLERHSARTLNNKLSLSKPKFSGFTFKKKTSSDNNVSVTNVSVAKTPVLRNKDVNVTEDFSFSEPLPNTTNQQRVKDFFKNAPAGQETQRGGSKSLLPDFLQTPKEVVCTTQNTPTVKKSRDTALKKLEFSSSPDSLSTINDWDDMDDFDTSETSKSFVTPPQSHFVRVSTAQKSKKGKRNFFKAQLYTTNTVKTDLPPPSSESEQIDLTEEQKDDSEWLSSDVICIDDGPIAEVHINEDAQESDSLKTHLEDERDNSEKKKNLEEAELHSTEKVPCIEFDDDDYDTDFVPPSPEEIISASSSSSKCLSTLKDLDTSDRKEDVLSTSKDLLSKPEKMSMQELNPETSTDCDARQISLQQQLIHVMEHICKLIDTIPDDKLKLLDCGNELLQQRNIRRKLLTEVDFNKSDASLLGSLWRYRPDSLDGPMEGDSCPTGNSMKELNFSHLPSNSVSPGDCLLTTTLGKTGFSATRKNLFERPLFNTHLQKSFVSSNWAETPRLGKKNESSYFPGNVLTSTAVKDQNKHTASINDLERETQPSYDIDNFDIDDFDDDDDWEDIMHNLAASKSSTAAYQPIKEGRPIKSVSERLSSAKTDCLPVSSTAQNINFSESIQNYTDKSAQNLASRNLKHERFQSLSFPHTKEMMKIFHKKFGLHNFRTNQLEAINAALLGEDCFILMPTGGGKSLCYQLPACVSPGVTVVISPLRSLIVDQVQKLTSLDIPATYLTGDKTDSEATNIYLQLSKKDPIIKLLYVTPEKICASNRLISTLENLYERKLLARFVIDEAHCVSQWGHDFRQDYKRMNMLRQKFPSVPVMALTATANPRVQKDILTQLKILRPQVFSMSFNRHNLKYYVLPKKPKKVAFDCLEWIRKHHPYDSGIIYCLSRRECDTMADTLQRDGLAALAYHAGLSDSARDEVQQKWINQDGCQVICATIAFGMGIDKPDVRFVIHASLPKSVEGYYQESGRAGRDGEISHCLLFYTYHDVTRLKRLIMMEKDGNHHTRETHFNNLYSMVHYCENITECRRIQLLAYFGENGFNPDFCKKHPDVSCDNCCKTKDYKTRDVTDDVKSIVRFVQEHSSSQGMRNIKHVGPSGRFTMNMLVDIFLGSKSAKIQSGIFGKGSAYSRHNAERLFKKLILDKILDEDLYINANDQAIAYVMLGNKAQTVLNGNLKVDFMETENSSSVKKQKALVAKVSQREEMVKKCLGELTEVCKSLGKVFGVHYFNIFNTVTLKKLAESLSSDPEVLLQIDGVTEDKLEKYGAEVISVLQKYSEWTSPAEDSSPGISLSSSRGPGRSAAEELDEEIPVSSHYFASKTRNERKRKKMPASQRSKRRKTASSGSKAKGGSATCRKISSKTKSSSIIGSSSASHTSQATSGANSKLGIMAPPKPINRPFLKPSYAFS
inhibition [1],inhibition [2],inhibition [3],EC [4],inhibition [5],SMILES
Active,Active,Active,50 µM,inactive,O=C(Nc1ccc(F)c(C(F)(F)F)c1)Nc1nnc(-c2ccncc2)s1
Active,Active,Active,–,–,CCN(CC)CCCNc1cc2nc3n(c(=O)c2cc1F)CC/C3=C\c1ccc(CC(C)C)cc1
Active,Active,Active,–,–,CCN(CC)CCCNc1cc2nc3n(c(=O)c2cc1F)CC/C3=C\c1ccc(C(F)(F)F)cc1
Active,Active,Active,–,–,CCN(CC)CCCNc1cc2nc3n(c(=O)c2cc1F)CC/C3=C\c1ccc(C(C)(C)C)cc1
